Data as given in publication PMC12638245 (Nature Metabolism, 2025).

How the values were obtained:
[1] = system: ChREBP; conditions: G3P added to HEK293T cells expressing ChREBP and MLX; cited from earlier work
[2] = system: circulating FGF21; assay: Serum FGF21 ELISA in mice given 5%; type: in vivo, mouse; conditions: mice of each genotype, 5% (w/v) glycerol in drinking water for 2 days, vs water
Procedure, shortened: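 Mice aged 8–16 weeks, single-housed for 2 days on chow with water or 5% (w/v) glycerol. Blood taken at decapitation; serum spun 8,000g, 10 min, 4 °C. Sandwich ELISA: samples 2 h at room temperature, HRP-conjugated anti-FGF21 2 h, substrate 30 min, read at 450 nm with 570 nm correction. Haemolysed samples excluded; genotype-blinded analysis; two-way ANOVA with Tukey.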

[3] = system: hepatic ChREBP transcription programme; type: in vivo, mouse; conditions: liver
Procedure, shortened: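 Mice aged 8–16 weeks, single-housed on chow with water or 5% (w/v) glycerol as the only drink for 2 days. Livers freeze-clamped in liquid nitrogen. RNA from 20 mg liver, DNase-treated, RIN >5.0; libraries from 150 ng RNA. Paired-end 150 bp sequencing, >20 million read pairs per sample. HTSeq counts, TMM normalisation in edgeR, GLMs with sequencing batch as covariate.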

[4] = system: hepatic G3P, hexose phosphates, pentose phosphates; assay: Targeted LC-MS metabolomics of mouse liver; type: in vivo
Procedure, shortened: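 Freeze-clamped liver powder (2.0 mg) spiked with 13C3-G3P (2.28 µM final) or a 13C yeast extract internal standard (hexose/pentose phosphates). Boiling 25% 10 mM HEPES/75% ethanol extraction, 55 °C 5 min, sonication, spin at 16,100g, dried, diluted 20-fold. Ion-pair reversed-phase UHPLC (tributylamine/acetic acid, methanol gradient), negative-mode targeted MS2. G3P and hexose phosphates quantified; pentose phosphates relative only.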

[5] = genotype and/or addition of glycerol

SMILES | protection of ChREBP from thermal precipitation [1] | circulating FGF21 [2] | induction of ChREBP transcripts by glycerol ([3]; Slc25a13-/- Gpd2-/- double mutant) | Srebf1 expression ([3]; addition of glycerol) | induction of ChREBPα transcript by glycerol ([3]; wild-type and single mutant strains) | hepatic concentrations of hexose phosphates [4, 5] | relative levels of pentose phosphates in liver [4, 5] | hepatic G3P level ([4]; glycerol-exposed male mice, each of the four genotypes, vs water)
O=P(O)(O)OCC(O)CO (centres unmarked) [G3P, glycerol-3-phosphate] | protected ChREBP from thermal precipitation |  |  |  |  |  |  | 
OCC(O)CO [glycerol] |  | significantly elevated circulating FGF21 | no further induction | unaffected | two- to threefold | not altered | unaffected | tended to be higher
